ChEMBL document CHEMBL4340525, “Tumor-Targeted Delivery of 6-Diazo-5-oxo-l-norleucine (DON) Using Substituted Acetylated Lysine Prodrugs” (J Med Chem, 2019)

Tests used:
Cathepsin B = Cathepsin B (Homo sapiens, UniProt P07858); test: Stability of the compound assessed as recombinant human cathepsin B-mediated compound hydrolysis by measuring parent compound remaining at 1 uM measured after 3 hrs by UHPLC-MS analysis; assay type: ADME
Procedure, shortened: (§1)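 Compound at 1 µM was incubated at 37 °C with shaking in 50 mM MES pH 6 with 5 mM DTT. Recombinant human enzyme final levels: HDAC2 10 µg/mL, cathepsin B 1 µg/mL, cathepsin L 0.1 µg/mL, alone or cathepsins B+L combined. Aliquots were quenched in methanol with losartan at 0.25, 0.5, 1 and 3 h. Parent remaining by Q-TOF LC-MS.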

[1] = Prodrug conversion in human P493B cells suspended in human plasma assessed as 6-diazo-5-oxo-L-norleucine formation at 20 uM measured after 1 hr by LC-MS/MS analysis; assay type: ADME, cell-based
Procedure, shortened: (§2)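 Cells were grown in RPMI 1640 with 10% FBS, washed in DPBS and resuspended in human plasma at 10 million cells/mL. After 5 min preincubation at 37 °C, compound was added at 20 µM final for 1 h. The mix was centrifuged at 10 000g and the washed pellet and plasma were quantified separately. DON was read by LC-MS/MS after dabsyl chloride derivatisation, intact prodrug directly. Standard curves were made in naive cells or plasma.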

[2] = Drug level in human P493B cells suspended in human plasma assessed as tumor cell to plasma ratio by measuring 6-diazo-5-oxo-L-norleucine formation at 20 uM measured after 1 hr by LC-MS/MS analysis relative to 6-diazo-5-oxo-L-norleucine alone; assay type: ADME, cell-based; procedure, shortened: as §2
[3] = AUC (0 to t) in CES1-deficient C57BL/6 mouse plasma implanted with mouse EL4 cells assessed as 6-diazo-5-oxo-L-norleucine level at 3.2 mg/kg, sc administered as single dose by LC-MS/MS analysis; assay type: ADME, organism-based; conditions: in vivo
Procedure, shortened: (§3)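 Male and female C57BL/6 CES1-/- mice, 6–8 weeks old, carried flank EL4 tumours from SC injection of 1 × 10^6 cells in PBS. Dosing began at about 400 mm3 mean tumour volume. Each mouse got one SC dose of 3.2 mg/kg (1 mg/kg DON equivalent) in ethanol/Tween 80/saline 5:10:85. Plasma, jejunum and tumour were taken at set times, n = 3 per time point. Prodrug and dabsyl-derivatised DON were measured by LC-MS/MS. Noncompartmental analysis: Cmax and Tmax observed, AUClast by log-linear trapezoidal rule.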

[4] = Tmax in CES1-deficient C57BL/6 mouse plasma implanted with mouse EL4 cells at 3.2 mg/kg, sc administered as single dose by LC-MS/MS analysis; assay type: ADME, organism-based; procedure, shortened: as §3
[5] = Stability in human plasma suspended with human P493B cells at 20 uM by LC-MS/MS analysis; assay type: ADME; conditions: TDE = time-dependent effect; procedure, shortened: as §2
[6] = (§4) Antiproliferative activity against human P493B cells measured after 72 hrs by CellTiter 96 aqueous one solution cell proliferation assay; assay type: functional, cell-based
Procedure, shortened: (§5)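 P493B lymphoma cells seeded at 20 000 cells/well in growth medium. DMSO stocks added as a 1:10 serial dilution, final 0.2% DMSO. Cells grown 72 h with compound, then given CellTiter 96 AQueous reagent for 2 h and read by absorbance at 490 nm. EC50 obtained by nonlinear regression of log-transformed data.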

Homo sapiens = species on record: Homo sapiens; test: as §4; assay type: functional, cell-based; procedure, shortened: as §5
[7] = AUC (0 to t) in CES1-deficient C57BL/6 mouse tumor implanted with mouse EL4 cells assessed as 6-diazo-5-oxo-L-norleucine level at 3.2 mg/kg, sc administered as single dose by LC-MS/MS analysis; assay type: ADME, organism-based, Neoplasm; conditions: in vivo; procedure, shortened: as §3
[8] = AUC in CES1-deficient C57BL/6 mouse jejunum implanted with mouse EL4 cells assessed as 6-diazo-5-oxo-L-norleucine level at 3.2 mg/kg, sc administered as single dose by LC-MS/MS analysis; conditions: in vivo
[9] = Stability of the compound in wild-type C57BL/6 mouse plasma measured after 60 mins by UHPLC-MS analysis; assay type: ADME, cell-free; conditions: 1 h
[10] = Cmax in CES1-deficient C57BL/6 mouse tumor implanted with mouse EL4 cells assessed as 6-diazo-5-oxo-L-norleucine level at 3.2 mg/kg, sc administered as single dose by LC-MS/MS analysis; assay type: ADME, organism-based, Neoplasm; set-up: dose 3.2 mg/kg, route subcutaneous; conditions: in vivo; procedure, shortened: as §3
[11] = AUC (0 to t) in CES1-deficient C57BL/6 mouse jejunum implanted with mouse EL4 cells assessed as 6-diazo-5-oxo-L-norleucine level at 3.2 mg/kg, sc administered as single dose by LC-MS/MS analysis; assay type: ADME, organism-based; conditions: in vivo; procedure, shortened: as §3
[12] = Stability of the compound in CES1-deficient C57BL/6 mouse plasma measured after 60 mins by UHPLC-MS analysis; assay type: ADME, cell-free; conditions: 1 h
[13] = Stability in human liver microsomes assessed as parent compound remaining at 1 uM measured after 1 hr by LC-MS/MS analysis; assay type: ADME, Microsome; conditions: read-out: Stability
Procedure, shortened: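 Human liver microsomes (0.2 mg/mL protein) or S9 fraction (0.5 mg/mL) were incubated with prodrug at 1 µM final, 37 °C, 1 h with shaking. Reactions were quenched in triplicate with three volumes acetonitrile containing losartan. Parent remaining was taken from analyte/internal-standard peak-area ratio by UHPLC-MS/MS.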

[14] = Prodrug conversion in human plasma suspended with human H69 cells assessed as 6-diazo-5-oxo-L-norleucine formation at 20 uM measured after 1 hr by LC-MS/MS analysis; assay type: ADME, cell-free; procedure, shortened: as §2
[15] = Drug level in human P493B cells suspended in human plasma assessed as tumor cell to plasma ratio by measuring 6-diazo-5-oxo-L-norleucine formation at 20 uM measured after 1 hr by LC-MS/MS analysis; assay type: ADME, cell-based; procedure, shortened: as §2
Histone deacetylase 2 = Histone deacetylase 2 (Homo sapiens, UniProt Q92769); test: Stability of the compound assessed as recombinant human HDAC2-mediated compound hydrolysis by measuring parent compound remaining at 1 uM measured after 3 hrs by UHPLC-MS analysis; assay type: ADME; procedure, shortened: as §1
Sequence of Histone deacetylase 2 (Q92769 whole entry): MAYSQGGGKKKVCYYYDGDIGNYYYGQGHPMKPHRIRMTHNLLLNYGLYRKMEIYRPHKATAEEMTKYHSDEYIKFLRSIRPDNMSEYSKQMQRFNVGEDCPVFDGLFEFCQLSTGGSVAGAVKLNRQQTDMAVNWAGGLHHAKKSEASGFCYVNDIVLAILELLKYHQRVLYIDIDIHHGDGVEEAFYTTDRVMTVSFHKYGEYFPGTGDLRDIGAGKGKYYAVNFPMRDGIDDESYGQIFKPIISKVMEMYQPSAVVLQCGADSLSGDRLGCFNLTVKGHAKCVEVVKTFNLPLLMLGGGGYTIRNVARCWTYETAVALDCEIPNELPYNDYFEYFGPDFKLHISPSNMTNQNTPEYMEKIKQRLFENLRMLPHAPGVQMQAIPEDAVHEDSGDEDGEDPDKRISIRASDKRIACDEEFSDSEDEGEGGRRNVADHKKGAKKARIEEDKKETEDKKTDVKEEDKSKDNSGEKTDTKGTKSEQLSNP

[16] = Tmax in CES1-deficient C57BL/6 mouse plasma implanted with mouse EL4 cells assessed as 6-diazo-5-oxo-L-norleucine level at 3.2 mg/kg, sc administered as single dose by LC-MS/MS analysis; assay type: ADME, organism-based; conditions: in vivo; procedure, shortened: as §3
[17] = Cmax in CES1-deficient C57BL/6 mouse tumor implanted with mouse EL4 cells at 3.2 mg/kg, sc administered as single dose by LC-MS/MS analysis; assay type: ADME, organism-based, Neoplasm; set-up: dose 3.2 mg/kg, route subcutaneous; conditions: in vivo; procedure, shortened: as §3
[18] = AUC (0 to t) in CES1-deficient C57BL/6 mouse tumor implanted with mouse EL4 cells at 3.2 mg/kg, sc administered as single dose by LC-MS/MS analysis; assay type: ADME, organism-based, Neoplasm; conditions: in vivo; procedure, shortened: as §3
[19] = Tmax in CES1-deficient C57BL/6 mouse jejunum implanted with mouse EL4 cells assessed as 6-diazo-5-oxo-L-norleucine level at 3.2 mg/kg, sc administered as single dose by LC-MS/MS analysis; assay type: ADME, organism-based; conditions: in vivo; procedure, shortened: as §3
[20] = Ratio of AUC (0 to t) in tumor to plasma of CES1-deficient C57BL/6 mouse implanted with mouse EL4 cells assessed as 6-diazo-5-oxo-L-norleucine level at 3.2 mg/kg, sc administered as single dose by LC-MS/MS analysis; assay type: ADME, organism-based; conditions: tumour
Procedure, shortened: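 Tissue-to-tissue ratios of DON AUClast came from noncompartmental analysis. EL4-bearing CES1-/- C57BL/6 mice received one SC dose of 3.2 mg/kg (1 mg/kg DON equivalent) in ethanol/Tween 80/saline 5:10:85. Tumour, jejunum and plasma were sampled over time, n = 3 mice per time point. DON was read by LC-MS/MS after dabsyl chloride derivatisation.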

In the case of `CC(=O)NCCCC[C@H](NC(=O)C12CC3CC(CC(C3)C1)C2)C(=O)N[C@@H](CCC(=O)C=[N+]=[N-])C(=O)OC(C)C`, the Stability (Cathepsin B) is reported as 64%, the Drug metabolism [1] is reported as 8.81 µM and the “fold change (FC)” value [2] is reported as 55. For the same compound, the AUCt [3] was 1.06 µM·h, the Tmax [4] was 15 min and the Stability [5] was “Tde”. The EC50 [6] was 5 µM, the Activity (Homo sapiens) was “Dose-dependent effect” and the AUCt [7] was 5.07 nmol·h/g. For the same compound, the AUC [8] was 0.45 nmol·h/g, the Stability [9] was “Unstable” and the Cmax [10] was 1.55 nmol/g. For the same compound, the AUCt [11] was 0.45 nmol·h/g, the Stability [12] was “Stable” and the remaining at 1 h, 1 µM [13] was 100%. The Drug metabolism [14] was 0.25 to 0.5 µM, the Ratio [15] was 22 and the Stability (Histone deacetylase 2) was greater than 95%. It also gave a Tmax [16] of 30 min, a Cmax [17] of 0.05 nmol/g and an AUCt [18] of 0.03 nmol·h/g. The Tmax [19] was 30 min and the “Ratio AUC” value [20] was 5.
